# Data as given in PubChem BioAssay.
# Activity calls are given as the source filed them.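 The calls were made as follows, unless noted: active = inhibition above 20% together with a positive visual image hit; inconclusive = visual image hit but inhibition not above 20%; inactive = no visual image hit.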
# How the values were obtained:
# [1] = inhibitors of TNFa-induced NFkB p65 translocation, primary screen, imaging, HUVEC, MLSMR starter and 10KST1 sets (AID 438); details: HUVEC TNFa-induced p65 nuclear translocation; cell count: measured here: nuclei count (cytotoxicity indicator), at 2.08 µM; inhibition: at 2 µM, stronger effect = higher value, 0% TNFa-plus-vehicle, 100% no-TNFa wells;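 also: compound added about 3h40 before a 20 min TNFalpha stimulation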;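 as to inhibition: signal is the nuclear over cytoplasmic p65 intensity ratio per well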
# [2] = inhibitors of mutant huntingtin aggregation, primary screen, imaging, exon1htt(103Q)mCFP cells, high-content imaging (AID 483;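 active = visual image review flags a hit and inhibition of aggregation exceeds 20%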;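 also: compound exposure lasted 3 days before fixation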;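 as to nuclei count: percent of the per-plate median nuclei count of sample wells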); details: exon1htt(103Q)mCFP cell line, aggregate imaging, at 2 µM; inhibition of aggregation: stronger effect = higher value; nuclei count: measured here: cell count, toxicity
# [3] = inhibitors of E-selectin induction by TNFa, primary screen, imaging, HUVEC, immunofluorescence, MLSMR starter and 10KST1 sets (AID 487;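 active = visually confirmed hit in the image check and inhibition above 20%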;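 as to inhibition: signal is fraction of cell area covered by stained E-selectin grains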;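 as to nuclei count: 100% = median nuclei count of all wells on the same plate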); details: HUVEC TNFalpha-induced E-selectin immunofluorescence imaging, at 2 µM; inhibition: stronger effect = higher value; nuclei count: measured here: cell number, toxicity
# [4] = molecular target: Voltage-gated potassium channel subunit beta-2 (Rattus norvegicus) (UniProt P62483); assay: KvBeta enzyme negative modulators, primary screen, biochemical, NADPH fluorescence (AID 622;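 active = fluorescence slope higher than the sample average by over 3 SD, cut at about -0.22 in these data, passing the limit was not always enough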;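 also: slope of raw intensity against log time taken from 70 to 1610 s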); details: recombinant KvBeta, 4-cyanobenzaldehyde reduction, at 10 µM, stronger effect = higher value
# Sequence of Voltage-gated potassium channel subunit beta-2 (Rattus norvegicus) (P62483 whole entry, looked up): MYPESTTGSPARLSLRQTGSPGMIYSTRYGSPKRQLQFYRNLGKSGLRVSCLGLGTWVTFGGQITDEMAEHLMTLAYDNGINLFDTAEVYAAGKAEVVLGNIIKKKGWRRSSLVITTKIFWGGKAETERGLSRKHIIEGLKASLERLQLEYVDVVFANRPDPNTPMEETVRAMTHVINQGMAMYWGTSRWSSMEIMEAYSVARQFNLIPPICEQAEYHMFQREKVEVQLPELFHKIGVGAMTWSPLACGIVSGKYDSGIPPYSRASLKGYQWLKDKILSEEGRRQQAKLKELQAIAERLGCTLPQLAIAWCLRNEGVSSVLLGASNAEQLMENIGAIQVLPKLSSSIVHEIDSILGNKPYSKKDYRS
# [5] = molecular target: Voltage-gated potassium channel subunit beta-2 (Rattus norvegicus) (UniProt P62483); assay: KvBeta positive modulators, primary screen, biochemical, NADPH fluorescence (AID 623;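 active = NADPH fluorescence slope more negative than the mean of all samples by about 3 SD, 99.7% confidence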;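 also: fluorescence intensity change per second fitted from 20 to 320 s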); details: Recombinant KvBeta, NADPH fluorescence decrease slope, 10 min; at 10 µM; stronger effect = lower value
# [6] = molecular target: Muscarinic acetylcholine receptor M4 (Homo sapiens) (UniProt P08173); assay: compounds altering M4/GIRK thallium flux, either direction, primary screen, M4 allosteric agonist project, cell-based, HEK293 M4/GIRK, BTC-AM (AID 625;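 active = fluorescence slope after compound addition differing from the mean of all tested samples at 99.7% confidence, mostly higher but some lower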;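 also: thallium influx through GIRK channels coupled to M4 in HEK293 cells with BTC-AM dye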); details: at 10 µM, actives lie on both sides
# Sequence of Muscarinic acetylcholine receptor M4 (Homo sapiens) (P08173 whole entry, looked up): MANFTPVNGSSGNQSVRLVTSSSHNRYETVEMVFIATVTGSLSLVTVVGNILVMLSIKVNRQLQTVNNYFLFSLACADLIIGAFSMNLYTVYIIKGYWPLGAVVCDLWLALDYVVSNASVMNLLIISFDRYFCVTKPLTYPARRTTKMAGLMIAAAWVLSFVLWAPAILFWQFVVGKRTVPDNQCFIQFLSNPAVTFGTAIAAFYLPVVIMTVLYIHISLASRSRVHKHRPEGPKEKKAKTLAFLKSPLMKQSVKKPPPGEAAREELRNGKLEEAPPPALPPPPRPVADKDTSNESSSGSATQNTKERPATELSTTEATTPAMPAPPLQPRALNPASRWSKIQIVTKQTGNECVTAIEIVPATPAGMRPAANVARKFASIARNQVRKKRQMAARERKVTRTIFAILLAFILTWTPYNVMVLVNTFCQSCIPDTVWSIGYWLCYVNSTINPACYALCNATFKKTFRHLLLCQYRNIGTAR
# Method in brief: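 Material: HEK293 cells with M4 receptor and GIRK channels; Times: cells overnight at 37 °C, BTC-AM loading 1 h, reads 2 min total; Technique: kinetic BTC-AM fluorescence sampled at 1 Hz, 10 s pre-addition baseline; Read-out basis: slope over 15–24 s of trace normalized to starting intensity; Controls: carbachol positive, DMSO negative.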
# [7] = inhibitors of Sendai virus-induced IRF3 signaling, primary screen, TLR/RLR signaling modifier project, cell-based, Sendai virus stimulus, luciferase, 10K MLSCN set (AID 602276;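 active = inhibition at or above 50% at 10 µM; inactive = inhibition below 50%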;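 also: firefly luciferase from ISG56 promoter only with Renilla not read in this screen; 0% = Sendai virus plus DMSO and 100% = medium plus DMSO without virus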); details: HEK293 RL24 IRF3 luciferase reporter, at 10 µM, stronger effect = higher value
# [8] = inhibitors of poly I:C-induced TLR3 signaling, primary screen, cell-based, poly I:C stimulus, luciferase, 10K MLSCN set (AID 602277;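 active = inhibition of the reporter signal at or above 50%; inactive = inhibition below 50%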); details: HEK293-TLR3 RL24 IRF3 luciferase reporter, at 10 µM, stronger effect = higher value
# [9] = molecular target: Alpha-2C adrenergic receptor (Homo sapiens) (UniProt P18825); assay: modulators of alpha2C/GIRK thallium flux, primary screen, cell-based, HEK293 alpha2C/GIRK1/2 (AID 624;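 active = fluorescence slope after compound addition differing from the mean of all screened samples at 99.7% confidence, in either direction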); details: thallium flux BTC fluorescence, at 10 µM, actives lie on both sides
# Sequence of Alpha-2C adrenergic receptor (Homo sapiens) (P18825 whole entry, looked up): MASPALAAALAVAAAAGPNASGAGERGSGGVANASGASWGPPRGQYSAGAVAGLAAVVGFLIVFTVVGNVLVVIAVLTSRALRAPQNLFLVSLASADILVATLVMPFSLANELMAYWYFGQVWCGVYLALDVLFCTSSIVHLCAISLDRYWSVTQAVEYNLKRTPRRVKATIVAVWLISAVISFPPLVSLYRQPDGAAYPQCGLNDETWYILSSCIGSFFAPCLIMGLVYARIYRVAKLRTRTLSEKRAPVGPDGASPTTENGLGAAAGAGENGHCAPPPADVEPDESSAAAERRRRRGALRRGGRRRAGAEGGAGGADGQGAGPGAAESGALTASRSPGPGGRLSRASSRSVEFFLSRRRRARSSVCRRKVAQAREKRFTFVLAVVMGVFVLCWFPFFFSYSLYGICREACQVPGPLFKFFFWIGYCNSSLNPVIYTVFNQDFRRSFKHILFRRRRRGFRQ
# [10] = inhibitors of larval lipid processing in zebrafish, primary screen, whole organism, PED6 fluorescence, gall bladder and intestine (AID 686;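 active = a full or partial loss of lipid-probe fluorescence in the fish gall bladder, intestine or both, judged by eye; inactive = no fluorescence loss, or compound toxic to the fish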;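 also: larvae 5 to 7 days old with five fish per well; signal comes from phospholipase A2 cleavage of quenched PED6 carried via bile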); details: Zebrafish larvae PED6 lipid processing, fluorescence scoring; screened at 20 µM (by protocol)
# Method in brief: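 Incubation: overnight exposure of larvae to compound plus PED6 / Test system: live zebrafish larvae aged 5-7 days, whole organism / Amount: 5 larvae per well / Read-out basis: visual per-well fluorescence inhibition score / Signal: visual fluorescence microscopy scoring of gall bladder, gut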
Compound,cell count [1],inhibition [1],inhibition of aggregation [2],nuclei count [2] [%],inhibition [3],nuclei count [3] [%],fluorescence slope [4],NADPH fluorescence slope [5],fluorescence slope [6],inhibition [7],inhibition [8],slope [9],outcome [10]
CSC1=C(C#N)C(c2ccc(C)cc2)C2=C(CCCC2=O)N1 (stereo not given),322,-15.9% (inactive),-19.6% (inactive),100,17.3% (inactive),109,-0.557 (inactive),-5.6e-05 (inactive),0.00661 (inactive),8.18% (inactive),19.7% (inactive),–,–
CC(=O)N1C(=O)N(C)C2C1N(C(C)=O)C(=O)N2C (stereo not given),395,5.4% (inactive),7.3% (inactive),96.4,-4.1% (inactive),98.6,-0.574 (inactive),-5e-05 (inactive),0.00666 (inactive),11.1% (inactive),16.5% (inactive),–,–
Cc1cccc(NC(=O)CN(C)S(=O)(=O)c2ccccc2)n1,536,-17.1% (inactive),2.2% (inactive),123,-24.3% (inactive),116,-0.44 (inactive),-7.5e-05 (inactive),0.00526 (inactive),15% (inactive),15.7% (inactive),–,–
Cn1nc(C(=O)Nc2cccc(C(F)(F)F)c2)ccc1=O,357,9.9% (inactive),-1.2% (inactive),100,-46.7% (inactive),104,-0.576 (inactive),4e-05 (inactive),0.00652 (inactive),5.35% (inactive),-5.97% (inactive),–,–
NCC(O)COc1ccc2c(c1)OCO2 (stereo not given),378,-7% (inactive),-7.4% (inactive),99.3,-61.9% (inactive),103,-0.551 (inactive),-0.000108 (inactive),0.00335 (inactive),-1.42% (inactive),3.66% (inactive),–,–
O=C(COc1nnc2ccccn12)N1CCN(S(=O)(=O)c2ccccc2)CC1,691,-3.3% (inactive),-29.7% (inactive),95.4,-18.1% (inactive),122,-0.405 (inactive),-9.3e-05 (inactive),0.00653 (inactive),-12.4% (inactive),98.8% (active),–,–
Cc1cc(S(=O)(=O)N2CCN(c3ncccn3)CC2)ccc1-n1cnnn1,402,7.9% (inactive),-13.8% (inactive),101,–,149,-0.393 (inactive),-1e-05 (inactive),–,-6.32% (inactive),0.356% (inactive),0.00528 (inactive),inactive
CCOC(=O)C1CCCN(C(=O)c2cccs2)C1 (stereo not given),330,3.3% (inactive),13.3% (inactive),110,22% (inactive),104,-0.456 (inactive),-5e-05 (inactive),0.0055 (inactive),12.8% (inactive),3.43% (inactive),–,–
COC(=O)Cc1csc(N)n1,743,10% (inactive),15% (inactive),109,-54.5% (inactive),122,-0.529 (inactive),2.5e-05 (inactive),0.00536 (inactive),12.4% (inactive),22.3% (inactive),–,–
CCOc1ccc2ccccc2c1/C=N/n1cncn1,416,3.4% (inactive),9.7% (inactive),97.3,-92.4% (inactive),120,-0.605 (inactive),-4.9e-05 (inactive),0.0038 (inactive),11.7% (inactive),-8.9% (inactive),–,–
O=C(Nc1nc(-c2ccccc2)cs1)C1CCCO1 (stereo not given),440,9.4% (inactive),-2.5% (inactive),102,–,156,-0.409 (inactive),-5.9e-05 (inactive),–,-12.1% (inactive),98.1% (active),0.00563 (inactive),inactive
O=C(N1CCOCC1)N1CCC(NC(=O)C23CC4CC(CC(C4)C2)C3)CC1,363,9.1% (inactive),-0.3% (inactive),99,-15.5% (inactive),81.8,-0.55 (inactive),-4e-05 (inactive),0.00404 (inactive),15.6% (inactive),21.8% (inactive),–,–
CCC(=O)Nc1cccc(Br)c1,323,2.9% (inactive),17.6% (inactive),99.7,-38.1% (inactive),123,-0.541 (inactive),-6e-05 (inactive),0.0051 (inactive),-18.4% (inactive),-1.97% (inactive),–,–
COc1cccc(C(=O)Nc2ccc(NC(=O)C(C)(C)C)cn2)c1,444,9.8% (inactive),-12.7% (inactive),120,–,135,-0.571 (inactive),-9.6e-06 (inactive),0.00623 (inactive),36% (inactive),21.1% (inactive),–,–
CCCC(=O)Nc1ccccc1NC(=O)CCC,353,-5.6% (inactive),-10.5% (inactive),103,-23.8% (inactive),109,-0.434 (inactive),-6e-05 (inactive),0.00516 (inactive),14.4% (inactive),15.4% (inactive),–,–
Cc1cc(NC(=O)COc2cccc3cccnc23)no1,465,2% (inactive),11.9% (inactive),103,-67.8% (inactive),106,-0.385 (inactive),-2.5e-05 (inactive),0.00637 (inactive),-7.48% (inactive),-15.6% (inactive),–,–
